Published values collected from several papers.
PPO3: PPO3 (Agaricus bisporus, UniProt C7FF04)
HDAC2: Histone deacetylase 2 (HDAC2, Homo sapiens, UniProt Q92769)
PDE4A: 3',5'-cyclic-AMP phosphodiesterase 4A (PDE4A, Homo sapiens, UniProt P27815)
HTR2A: 5-hydroxytryptamine receptor 2A (HTR2A, Homo sapiens, UniProt P28223)

Compound | target | assay | IC50
Nc1nc(-c2ccc(I)cc2)cc(-c2ccc(-c3cc(-c4ccc(I)cc4)nc(N)n3)cc2)n1 | PPO3 | enzyme activity, inhibitor, absorbance | 30600 nM
O=C(NO)c1cncc(OS(=O)(=O)Oc2ccc3ccccc3c2)c1 | HDAC2 | enzyme activity, inhibitor, fluorescence | 1460 nM
Nc1nc(-c2ccc(Br)cc2)cc(-c2ccc(-c3cc(-c4ccc(Br)cc4)nc(N)n3)cc2)n1 | PPO3 | enzyme activity, inhibitor, absorbance | 40900 nM
CN(C)C(=O)c1cc2cnc(Nc3ccc(N4CCNCC4)cn3)nc2n1C1CCCC1 | PDE4A | enzyme activity, inhibitor, TR-FRET | 250 nM
c1ccc(O[C@H]2CCN(Cc3ccc(-c4ccn[nH]4)o3)C2)cc1 | HTR2A | calcium signal, antagonist | 5200 nM
C=CC(=O)N1CCCN(C(=O)c2cc(Sc3cnc(NC(=O)C4CC4)s3)c(C)cc2OC)C[C@H]1C | Tyrosine-protein kinase TXK (TXK, Homo sapiens, UniProt P42681) | enzyme activity, inhibitor | 261 nM
CCc1c(C)nc(-c2ccc(Cl)s2)nc1Nc1ccc(CC(=O)O)cc1 | PDE4A | enzyme activity, inhibitor, FP | ~3700 nM
O=C(NO)c1cncc(OS(=O)(=O)Oc2ccc(-n3ccnc3)cc2)c1 | HDAC2 | enzyme activity, inhibitor, fluorescence | 1370 nM
NCC1Cc2cc(F)ccc2N(C(=O)Cc2cc(F)ccc2Br)C1 (stereo not drawn) | HTR2A | calcium signal, antagonist | 1160 nM
Nc1ccccc1NC(=O)c1ccc(CNc2ccc(NC3=C(Cl)C(=O)c4cccnc4C3=O)cc2)cc1 | HDAC2 | enzyme activity, inhibitor | 415 nM
CCN(Cc1cc(Br)ccc1O)C(=O)C(N)Cc1ccco1 (stereo not drawn) | HTR2A | calcium signal, antagonist | 27000 nM
Cc1ccc(-c2cc(-c3ccc(-c4cc(-c5ccc(C)cc5)nc(N)n4)cc3)nc(N)n2)cc1 | PPO3 | enzyme activity, inhibitor, absorbance | 37200 nM
